Measured values: the array DNA melting data of Ke et al. (doi:10.1101/2024.01.08.574731)

How the values were obtained:
[1] = melting temperature; fluorescence melt of hairpins on a sequencing array, two-state fit, raised by 9.35 °C to match UV melts; conditions: sodium 0.088 M
In short: (§1)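 Library hairpins on a sequenced MiSeq flow cell carried annealed Cy3 and quencher oligos, and their Cy3 fluorescence was imaged in 50 mM Na-HEPES pH 8.0 with 25 mM NaCl, in 2.5 °C steps up to 60 °C. Signals were normalised to Cy3 before quenching and to control constructs. Melting temperature and folding enthalpy were obtained from bootstrapped two-state fits, combined by inverse-variance weighting across four replicates, and the fitted temperatures were then raised by 9.35 °C to match UV melts.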

[2] = folding enthalpy; higher = less favourable; fluorescence melt of hairpins on a sequencing array, two-state fit; conditions: sodium 0.088 M
In short: as §1

Sequence	Tm [1]	folding enthalpy [2]
GTATCCGAAAGGAGTAC ((((((....))).)))	35.5 °C	-19.1 kcal/mol
GTATCCGAAAGGATGTAC ((((((....)))..)))	36.7 °C	-11.5 kcal/mol
GTATCCGAAAGGATTAC ((((((....))).)))	41 °C	-13.7 kcal/mol
GTATCCGGAAACGGATGC (.(((((....))))).)	53 °C	-28.3 kcal/mol
GTATCGGGAAACCAATAC ((((.((....)).))))	30.3 °C	-24.6 kcal/mol
GTATGACGAAAGTCCTAC (((.(((....))).)))	38.9 °C	-24.3 kcal/mol
GTATGACGAAAGTCTAC (((.(((....))))))	39 °C	-16.9 kcal/mol
GTATGACGAAAGTCTTAC (((.(((....))).)))	47.2 °C	-24.7 kcal/mol
GTATGAGCGAAAGCTTAC (((..(((....))))))	30.1 °C	-9.43 kcal/mol
GTATGAGGAAACTCATAC (((((((....)))))))	54.6 °C	-36.9 kcal/mol
GTATGCCCGAAAGGGTAC (((..(((....))))))	31.2 °C	-8.06 kcal/mol
GTATGCCGAAAGGCCTAC (((.(((....))).)))	45.5 °C	-12.1 kcal/mol
GTATGCGAAAGCAAATAC ((((((....)))..)))	37.7 °C	-16.7 kcal/mol
GTATGCGAAAGCAACTAC ((((((....)))..)))	36.2 °C	-11.6 kcal/mol
GTATGCGAAAGCAGTAC ((((((....))).)))	39.5 °C	-17.7 kcal/mol
GTATGCGAAAGCATGTAC ((((((....)))..)))	38 °C	-10.6 kcal/mol
GTATGGCCGAAAGGCTAC (((..(((....))))))	30 °C	-7.75 kcal/mol
GTATGGCGAAAGCCCTAC (((.(((....))).)))	37.8 °C	-18.4 kcal/mol
GTATGGCGAAAGCCTAC (((.(((....))))))	46.6 °C	-13.2 kcal/mol
GTATGGCGAAAGCCTTAC (((.(((....))).)))	48.2 °C	-22.8 kcal/mol
GTATGGGGAAACCCGTAC (((.(((....))).)))	49.1 °C	-34.5 kcal/mol
GTATGGTCGAAAGACTAC (((..(((....))))))	27.9 °C	-15.5 kcal/mol
GTATGTCCGAAAGGATAC (((..(((....))))))	26.8 °C	-16.3 kcal/mol

Sequence	Tm [1]	folding enthalpy [2]
GTATGTCGAAAGACCTAC (((.(((....))).)))	39.6 °C	-19.2 kcal/mol
GTATGTGAAAACATAC ((((((....))))))	50.4 °C	-36.2 kcal/mol
GTATGTGGAAACACATAC (((((((....)))))))	56 °C	-42.4 kcal/mol
GTATTAGGAAACTAGTAC (((.(((....))).)))	29 °C	-16.2 kcal/mol
GTATTCGAAAGAACTAC ((((((....))).)))	22.4 °C	-9.16 kcal/mol
GTATTCGAAAGAATCTAC ((((((....)))..)))	33.3 °C	-10.7 kcal/mol
GTATTCGGAAACGAATAC (((((((....)))))))	56.8 °C	-48.2 kcal/mol
GTATTCTCGAAAGAGTAC (((..(((....))))))	22.9 °C	-7.69 kcal/mol
GTATTGCCGAAAGGCTAC (((..(((....))))))	50 °C	-3.24 kcal/mol
GTATTGCGAAAGCACTAC (((.(((....))).)))	39.4 °C	-21.5 kcal/mol
GTATTGGCGAAAGCCTAC (((..(((....))))))	41.5 °C	-3.67 kcal/mol
GTATTGTCGAAAGACTAC (((..(((....))))))	28.5 °C	-11.4 kcal/mol
GTCAAAGCGAAAGCTGAC (((..(((....))))))	48.1 °C	-21.2 kcal/mol
GTCAAAGGAAACTTTGGC (.(((((....))))).)	44.5 °C	-29.9 kcal/mol
GTCAACCGAAAGGTGAC (((.(((....))))))	55.7 °C	-24.4 kcal/mol
GTCAACGAAAGTTAAGAC ((((((....)))..)))	31.3 °C	-19.2 kcal/mol
GTCAACGAAAGTTCCGAC ((((((....)))..)))	20.9 °C	-9.76 kcal/mol
GTCAACGAAAGTTCGAC ((((((....))).)))	38.4 °C	-25.7 kcal/mol
GTCAACGGAAACGCTGAC ((((.((....)).))))	46.4 °C	-35.8 kcal/mol
GTCAAGACGAAAGTCGAC (((..(((....))))))	43.9 °C	-13.7 kcal/mol
GTCAAGCGAAAGCTGGAC (((.(((....))).)))	62.4 °C	-29.4 kcal/mol
GTCAATCGAAAGATGGAC (((.(((....))).)))	49.2 °C	-25.5 kcal/mol
GTCAATGAAAATTGAC ((((((....))))))	50.8 °C	-31.7 kcal/mol

Sequence	Tm [1]	folding enthalpy [2]
GTCACACCGAAAGGTGAC (((..(((....))))))	41.1 °C	-10.9 kcal/mol
GTCACACGAAAGTGCGAC (((.(((....))).)))	55.6 °C	-35.4 kcal/mol
GTCACAGAAATGTGAC ((((((....))))))	56.8 °C	-35.2 kcal/mol
GTCACAGGAAACCGTGAC (((((.(....).)))))	49.1 °C	-30.3 kcal/mol
GTCACAGGAAACTATGAC ((((.((....)).))))	32 °C	-20.1 kcal/mol
GTCACAGGAAACTGTGGC (.(((((....))))).)	52.5 °C	-32.8 kcal/mol
GTCACCGAAAGGTTGGAC ((((((....)))..)))	31.1 °C	-14.8 kcal/mol
GTCACCGCGAAAGCGGAC (((..(((....))))))	26.5 °C	-5.92 kcal/mol
GTCACCGGAAACGACGAC (((..((....))..)))	31.1 °C	-24.7 kcal/mol
GTCACCGGAAACGATGAC ((((.((....)).))))	45.9 °C	-33.5 kcal/mol
GTCACCGGAAACGGCGAC (((.(((....))).)))	54.5 °C	-40.6 kcal/mol
GTCACGGGAAACCACGAC (((..((....))..)))	34.9 °C	-23.6 kcal/mol
GTCACTCGAAAGAGAGAC (((.(((....))).)))	50.5 °C	-35.4 kcal/mol
GTCAGACGAAAGTCAGAC (((.(((....))).)))	53.6 °C	-31.5 kcal/mol
GTCAGCCGAAAGGCCGAC (((.(((....))).)))	55.8 °C	-21.4 kcal/mol
GTCAGCCGAAAGGCGAC (((.(((....))))))	61.5 °C	-15 kcal/mol
GTCAGCGAAAGCTAGGAC ((((((....)))..)))	40 °C	-14.1 kcal/mol
GTCAGGCCGAAAGGCGAC (((..(((....))))))	46.9 °C	-18 kcal/mol
GTCAGGCGAAAGCCCGAC (((.(((....))).)))	48.8 °C	-23.2 kcal/mol
GTCAGGGGAAACCTTGAC ((((.((....)).))))	47.2 °C	-28.1 kcal/mol
GTCAGTCCGAAAGGAGAC (((..(((....))))))	33.2 °C	-15.6 kcal/mol
GTCAGTCGAAAGACAGAC (((.(((....))).)))	51 °C	-39.4 kcal/mol
